Data on 3 compounds can be found in ChEMBL document CHEMBL1641604, “Application of p21 and klf2 reporter gene assays to identify selective histone deacetylase inhibitors for cancer therapy” (Bioorg Med Chem Lett, 2011).

One assay has as its target Histone deacetylase 3 (Homo sapiens, UniProt O15379).
In assay [1] the test system is HeLa. The assay is described as follows: Selectivity ratio for induction of p21 promoter gene in human HeLa cells to induction of klf2 promoter gene in human A204 cells at 3 uM. Type of assay: functional.
The target of a further assay is Histone deacetylase 2 (Homo sapiens, UniProt Q92769). The assay is described as follows: Inhibition of HDAC2.
Sequence of Histone deacetylase 2 (Q92769 whole entry): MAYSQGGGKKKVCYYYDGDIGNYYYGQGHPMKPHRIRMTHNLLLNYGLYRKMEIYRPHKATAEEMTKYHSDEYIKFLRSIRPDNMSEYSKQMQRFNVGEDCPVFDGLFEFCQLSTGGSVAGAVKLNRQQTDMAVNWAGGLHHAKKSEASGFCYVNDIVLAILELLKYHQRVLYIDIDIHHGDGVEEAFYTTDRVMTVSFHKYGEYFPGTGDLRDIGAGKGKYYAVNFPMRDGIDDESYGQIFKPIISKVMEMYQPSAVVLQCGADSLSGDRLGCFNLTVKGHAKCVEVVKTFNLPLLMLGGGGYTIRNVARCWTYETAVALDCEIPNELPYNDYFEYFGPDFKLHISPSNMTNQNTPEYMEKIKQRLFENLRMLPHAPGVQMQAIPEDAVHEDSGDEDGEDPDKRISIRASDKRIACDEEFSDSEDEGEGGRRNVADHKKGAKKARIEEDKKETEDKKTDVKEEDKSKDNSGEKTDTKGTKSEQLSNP
The target of the next assay is Histone deacetylase 1 (Homo sapiens, UniProt Q13547). The assay is described as follows: Inhibition of HDAC1.
Sequence of Histone deacetylase 1 (Q13547 whole entry): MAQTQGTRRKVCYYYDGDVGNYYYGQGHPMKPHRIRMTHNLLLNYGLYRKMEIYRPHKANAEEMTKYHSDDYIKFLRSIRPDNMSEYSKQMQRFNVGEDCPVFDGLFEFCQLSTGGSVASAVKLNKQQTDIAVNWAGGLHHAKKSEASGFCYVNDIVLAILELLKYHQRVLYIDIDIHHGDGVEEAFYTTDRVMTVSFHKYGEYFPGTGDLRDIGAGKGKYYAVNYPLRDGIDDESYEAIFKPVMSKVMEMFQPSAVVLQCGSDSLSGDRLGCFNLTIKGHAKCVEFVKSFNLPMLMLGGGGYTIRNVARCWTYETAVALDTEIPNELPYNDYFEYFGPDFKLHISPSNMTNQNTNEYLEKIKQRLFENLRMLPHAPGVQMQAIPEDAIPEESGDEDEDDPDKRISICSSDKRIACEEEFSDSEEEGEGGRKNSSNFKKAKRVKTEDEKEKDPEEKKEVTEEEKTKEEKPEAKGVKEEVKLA
In assay [2] the test system is HeLa. The assay is described as follows: Induction of p21 promoter gene in human HeLa cells assessed as percent induction activity at 3 uM relative to SNDX-275. The assay is classed as functional.
For assay [3], the system named is HeLa. Briefly: Selectivity ratio for induction of p21 promoter gene in human HeLa cells to induction of klf2 promoter gene in human A204 cells at 10 uM. The assay is classed as functional.
Assay [4] has as its system HeLa. Briefly: Induction of p21 promoter gene in human HeLa cells assessed as percent induction activity at 10 uM relative to SNDX-275. Type of assay: functional.
In assay [5] the test system is A204. Briefly: Induction of klf2 promoter gene in human A204 cells assessed as percent induction activity at 10 uM relative to SNDX-275. Type of assay: functional.
Assay [6] has as its system A204. Briefly: Induction of klf2 promoter gene in human A204 cells assessed as percent induction activity at 3 uM relative to SNDX-275. The assay is classed as functional.
In assay [7] the test system is A204. Briefly: Antiproliferative activity against human A204 cells assessed as growth at 10 uM after 24 hrs. The assay is classed as functional. The conditions noted are these: A204, 24 h, read-out: Activity. The method, boiled down: (§1)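 HeLa and A204 cells exposed to test agents at 3 or 10 µM for 24 h. Growth is expressed as percent of vehicle-treated control cells.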

Assay [8] has as its system A204. The assay is described as follows: Antiproliferative activity against human A204 cells assessed as growth at 3 uM after 24 hrs. The assay is classed as functional. Particulars: A204, 24 h, read-out: Activity. The method, boiled down:
as §1

In assay [9] the test system is HeLa. The assay is described as follows: Antiproliferative activity against human HeLa cells assessed as growth at 10 uM after 24 hrs. Type of assay: functional. The conditions noted are these: read-out: Activity. A digest of the protocol:
as §1

Assay [10] has as its system HeLa. Briefly: Antiproliferative activity against human HeLa cells assessed as growth at 3 uM after 24 hrs. Particulars: read-out: Activity. The assay is classed as functional. A digest of the protocol:
as §1

The test system of assay [11] is HeLa. Briefly: Antiproliferative activity against human HeLa cells after 72 hrs by tetrazolium dye assay. The assay is classed as functional. The method, boiled down: (§2)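 Tetrazolium dye proliferation assay over 72 h, with half-log serial dilutions from 30 µM down to 100 nM. GI50 was derived from the dose-response.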
For the next assay, the system named is U2OS. The assay is described as follows: Antiproliferative activity against human U2OS cells after 72 hrs by tetrazolium dye assay. Type of assay: functional. A digest of the protocol:
as §2

In assay [12] the test system is HCT-116. Briefly: Induction of acetylated H4 level in human HCT116 cells after 24 hrs. The assay is classed as functional, cell-based. The method, boiled down:
(§3)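 HCT-116 cells treated for 24 h across a range of concentrations. Acetylated histone H4 and endogenous p21, or cell-cycle distribution, were assessed.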

The subject of a further assay is HepG2. The assay is described as follows: Antiproliferative activity against human HepG2 cells after 72 hrs by tetrazolium dye assay. The conditions noted are these: HepG2, 72 h. The assay is classed as functional. A digest of the protocol:
as §2

The subject of another assay is MCF7. The assay is described as follows: Antiproliferative activity against human MCF7 cells after 72 hrs by tetrazolium dye assay. The assay is classed as functional. Particulars: MCF7, 72 h. The method, boiled down: as §2
In assay [13] the test system is HCT-116. Briefly: Induction of apoptosis in human HCT116 cells after 48 hrs by annexin V/FACS analysis. Type of assay: functional, cell-based. A digest of the protocol: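 HCT-116 cells exposed for 48 h to several concentrations or vehicle. Apoptosis was scored as percent annexin V-positive cells by FACS.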
Assay [14] deals with HCT-116. Briefly: Cell cycle arrest in human HCT116 cells after 24 hrs. The assay is classed as functional, cell-based. The method, boiled down:
as §3

The subject of assay [15] is HCT-116. Briefly: Antiproliferative activity against human HCT116 cells after 72 hrs by tetrazolium dye assay. The assay is classed as functional. Particulars: HCT-116, 72 h. The method, boiled down:
as §2

Assay [16] relates to HCT-116. The assay is described as follows: Induction of endogenous p21 level in human HCT116 cells after 24 hrs. Type of assay: functional, cell-based. A digest of the protocol:
as §3

The next assay concerns HL-60. Briefly: Antiproliferative activity against human HL60 cells after 72 hrs by tetrazolium dye assay. Particulars: HL-60, 72 h. Type of assay: functional. The method, boiled down:
as §2

SMILES strings stand for the structures.

Sequence of Histone deacetylase 3 (O15379 whole entry): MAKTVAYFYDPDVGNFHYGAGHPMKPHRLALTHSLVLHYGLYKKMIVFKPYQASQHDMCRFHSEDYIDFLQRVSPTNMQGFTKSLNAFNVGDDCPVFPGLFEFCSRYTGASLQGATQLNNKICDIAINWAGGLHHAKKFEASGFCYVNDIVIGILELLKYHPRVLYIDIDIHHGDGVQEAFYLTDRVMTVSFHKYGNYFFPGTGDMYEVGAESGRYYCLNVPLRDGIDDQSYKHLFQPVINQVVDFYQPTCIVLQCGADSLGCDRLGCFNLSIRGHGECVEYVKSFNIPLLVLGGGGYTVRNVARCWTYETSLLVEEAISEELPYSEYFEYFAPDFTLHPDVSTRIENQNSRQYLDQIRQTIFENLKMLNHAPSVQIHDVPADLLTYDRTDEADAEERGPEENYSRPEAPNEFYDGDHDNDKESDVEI

Regarding `Nc1ccccc1NC(=O)/C=C/c1ccc(C(NCCC2CCOCC2)C(=O)Nc2ccc(C(F)(F)F)cc2)cc1` (stereo unspecified), the IC50 against Histone deacetylase 3 worked out at 1000 nM; against Histone deacetylase 2, 800 nM; on Histone deacetylase 1, 200 nM. The Activity was determined as 1 in the assay on HeLa [1]; 53% in the assay with HeLa [2]; 1.1 with HeLa [3]; 64% in the assay with HeLa [4]; 58% in the assay with A204 [5]; 55% in the assay with A204 [6].

`Nc1ccccc1NC(=O)/C=C/c1ccc(C(NCCN2CCCCC2)C(=O)Nc2ccc(-c3ccc(C4CC4)cc3)cc2)cc1` (stereo unspecified): the IC50 is 360 nM on Histone deacetylase 3, 240 nM at Histone deacetylase 2 and 50 nM against Histone deacetylase 1. Further, the growth at 10 µM with A204 [7] came out at 89%; with HeLa [9], 81%. Moreover, the Activity amounted to 2.2 in the assay with HeLa [1]; 143% with HeLa [2]; 2.1 in the assay with HeLa [3]; 187% in the assay with HeLa [4]; 90% in the assay on A204 [5]; 65% in the assay with A204 [6]. Also, the results for the growth at 3 µM in the assay with A204 [8] and with HeLa [10] were 93% and 103%, respectively.

As to `Nc1ccccc1NC(=O)/C=C/c1ccc(C(NCCN2CCOCC2)C(=O)Nc2ccc(C(F)(F)F)cc2)cc1` (stereo unspecified), the results for the IC50 against Histone deacetylase 3, on Histone deacetylase 2 and at Histone deacetylase 1 were 460 nM, 290 nM and 60 nM, respectively. Besides, the GI50 with HeLa [11] came out at 2200 nM; in the assay on U2OS, 1000 nM; with HepG2 it was 1700 nM; in the assay on MCF7 it was 1900 nM; in the assay on HCT-116 [15], 1000 nM; in the assay with HL-60, 400 nM. For the same compound, the Activity in the assay on HeLa [1] was 1.4; with HCT-116 [12], “Dose-dependent effect”; in the assay with HeLa [2] it was 86%; with HCT-116 [13], “Dose-dependent effect”; with HCT-116 [14], “Dose-dependent effect”; in the assay with HeLa [3] it was 3.1. The Activity in the assay with HeLa [4] is 116%; in the assay with HCT-116 [16], “Dose-dependent effect”; with A204 [5], 38%; with A204 [6], 64%.
